Calls of active or inactive are those of the source. The rule behind the calls is not given here.
Assays:
[1] = Anticancer activity against human Non-small cell lung cancer cell line assessed as cell growth inhibition incubated for 48 hrs by Sulphorhodamine B assay; type: functional
Procedure, shortened: (§1)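 NCI-60 five-dose screen. Cells in RPMI 1640 with 5% FBS and 2 mM L-glutamine were plated at 5,000–40,000 cells/well and held 24 h before dosing. Compounds came from DMSO stocks and were given at five concentrations (10-fold or ½-log dilutions) for 48 h at 37 °C. Adherent cells were TCA-fixed and stained with SRB; A515 was read. GI50 was set from growth = 50% and TGI from Ti = Tz, using Tz/C/Ti.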

[2] = system: Panel leukemia (Carcinoma cell lines); experiment: Anticancer activity against human Panel leukemia (Carcinoma cell lines) assessed as total growth inhibition incubated for 48 hrs by Sulphorhodamine B assay; type: functional
[3] = Anticancer activity against human Non-small cell lung cancer cell line assessed as total growth inhibition incubated for 48 hrs by Sulphorhodamine B assay; type: functional; procedure, shortened: as §1
[4] = system: Panel colon (Carcinoma cell lines); experiment: Anticancer activity against human Panel colon (Carcinoma cell lines) assessed as total growth inhibition incubated for 48 hrs by Sulphorhodamine B assay; type: functional; procedure, shortened: as §1
[5] = system: Panel CNS (Carcinoma cell lines); experiment: Anticancer activity against human Panel CNS (Carcinoma cell lines) assessed as total growth inhibition incubated for 48 hrs by Sulphorhodamine B assay; type: functional; procedure, shortened: as §1
[6] = system: Panel melanoma (Carcinoma cell lines); experiment: Anticancer activity against human Panel melanoma (Carcinoma cell lines) assessed as total growth inhibition incubated for 48 hrs by Sulphorhodamine B assay; type: functional; procedure, shortened: as §1
[7] = system: Panel prostate (Carcinoma cell lines); experiment: Anticancer activity against human Panel prostate (Carcinoma cell lines) assessed as total growth inhibition incubated for 48 hrs by Sulphorhodamine B assay; type: functional; procedure, shortened: as §1
[8] = system: Panel leukemia (Carcinoma cell lines); experiment: Anticancer activity against human Panel leukemia (Carcinoma cell lines) assessed as lethality incubated for 48 hrs by Sulphorhodamine B assay; type: functional
[9] = Anticancer activity against human Non-small cell lung cancer cell line assessed as lethality incubated for 48 hrs by Sulphorhodamine B assay; type: functional
[10] = system: Panel melanoma (Carcinoma cell lines); experiment: Anticancer activity against human Panel melanoma (Carcinoma cell lines) assessed as lethality incubated for 48 hrs by Sulphorhodamine B assay; type: functional
[11] = target: T1, DNA topoisomerase 1 (Homo sapiens) (UniProt P11387); experiment: Inhibition of human DNA topoisomerase I mediated supercoiled pHOT1 plasmid DNA relaxation upto 100 uM incubated for 30 mins by ethidium bromide staining based agarose gel electrophoresis analysis
T1 sequence (whole entry): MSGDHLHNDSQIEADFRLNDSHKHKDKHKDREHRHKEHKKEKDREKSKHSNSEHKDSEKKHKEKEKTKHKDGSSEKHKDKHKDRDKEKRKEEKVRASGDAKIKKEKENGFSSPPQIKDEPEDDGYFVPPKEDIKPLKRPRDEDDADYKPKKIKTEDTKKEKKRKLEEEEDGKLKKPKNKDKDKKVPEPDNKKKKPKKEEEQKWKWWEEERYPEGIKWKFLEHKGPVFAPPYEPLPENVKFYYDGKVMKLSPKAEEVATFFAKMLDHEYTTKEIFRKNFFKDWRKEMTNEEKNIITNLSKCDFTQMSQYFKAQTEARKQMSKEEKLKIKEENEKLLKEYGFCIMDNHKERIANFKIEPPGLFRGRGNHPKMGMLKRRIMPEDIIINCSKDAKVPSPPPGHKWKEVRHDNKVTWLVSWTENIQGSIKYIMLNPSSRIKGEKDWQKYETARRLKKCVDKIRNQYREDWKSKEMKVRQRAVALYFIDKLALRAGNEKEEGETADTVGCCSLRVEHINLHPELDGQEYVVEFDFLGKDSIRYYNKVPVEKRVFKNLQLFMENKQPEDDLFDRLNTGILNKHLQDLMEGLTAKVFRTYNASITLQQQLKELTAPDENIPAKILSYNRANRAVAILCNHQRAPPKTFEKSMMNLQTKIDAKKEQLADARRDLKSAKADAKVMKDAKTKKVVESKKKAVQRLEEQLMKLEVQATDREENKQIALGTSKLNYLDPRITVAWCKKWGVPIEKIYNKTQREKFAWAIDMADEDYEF

[12] = system: Calf thymus DNA; experiment: Binding affinity to calf thymus DNA assessed as maximum absorption wavelength shift at pH 7.4 at 10 uM by UV-vis absorption spectroscopy; type: nucleic-acid assay; details: Bos taurus
Procedure, shortened: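 Absorption titration at 300 K in a 1 cm cell, background subtracted. Compound was fixed (10 μM per legend; 20 μM in methods) with ct-DNA added up to 15–20 μM in 10 mM phosphate buffer, pH 7.4 (A260/A280 1.82). A buffer-addition control was run. K was taken from the 1/(Af−Aobs) vs 1/[DNA] fit.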

Row | Structure (SMILES) | GI50 [1] [µM] | TGI [2] [µM] | TGI [3] [µM] | TGI [4] [µM] | TGI [5] [µM] | TGI [6] [µM] | TGI [7] [µM] | LC50 [8] [µM] | LC50 (lethal concentration, 50% cell kill) [9] [µM] | LC50 (lethal concentration 50) [10] [µM] | inhibition [11] | Activity [12] [nm]
1 | OCCN1CCN(c2nc(Nc3ccc(-c4nc5ccccc5[nH]4)cc3)c3cn[nH]c3n2)CC1 | 1.57 | 1.22 | 3.23 | 2.12 | 3.26 | 3.41 | 2.96 | > 100 | 6.26 | 5.83 | inactive | 259
2 | Fc1ccc(Nc2nc(Nc3ccc(-c4nc5ccccc5[nH]4)cc3)c3cn[nH]c3n2)cc1 | 2.11 | 6.33 | 5.37 | 3.83 | 5.08 | 3.74 | 4.14 | > 100 | 32.5 | 6.92 | inactive | 257

Source: ChEMBL document CHEMBL5260793, “Novel pyrazolo[3,4-d]pyrimidine with 4-(1H-benzimidazol-2-yl)-phenylamine as broad spectrum anticancer agents: Synthesis, cell based assay, topoisomerase inhibition, DNA intercalation and bovine serum albumin studies” (Eur J Med Chem, 2017)
